Experimental data from PubChem BioAssay.
Activity calls are given as the source filed them.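 How the source made its calls, unless noted: active means GFP response above 150% of the DMSO level; inconclusive means fewer than 70 events counted for a yeast strain; inactive means the rest.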

Key:
[1] = hit retest on RPL19A-GFP reporter strain – cell-based, S. cerevisiae, flow cytometry, cherry picks, mother/daughter gates, confirmation (AID 2270;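 active means GFP response below 50% of the DMSO control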); conditions: 3 h, at 10 µM, stronger effect = lower value, 100 = same GFP as DMSO wells
[2] = yeast TOR pathway reporter LAP4-GFP change – cell-based, cherry picks, flow cytometry, mother/daughter gates, confirmation (AID 2271;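 active means GFP response above 150% of the DMSO control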;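 further: ratio of sample to DMSO plate mean so 100% equals DMSO level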); conditions: S. cerevisiae LAP4-GFP strain, 3 h, at 10 µM, stronger effect = higher value, 100 means same as DMSO control
Procedure, shortened: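 System: GFP-fusion yeast strain | Input: Yeast cells seeded at OD600 of 0.2 | Technique: HT flow cytometry, GFP fluorescence channel | Read-out: % GFP response vs DMSO | Dosing: Single test-compound dose, 10 µM final | Controls: Positive rapamycin (400 ng/mL), negative DMSO | Times: 3 h treatment at 30 °C with rotation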

[3] = TOR pathway reporter MEP2-GFP, retest of hits – S. cerevisiae, flow cytometry GFP, cherry picks, confirmation (AID 2272;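 active means GFP response above 150% of the DMSO control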;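 further: ratio of well signal to plate DMSO mean so 100% equals DMSO level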); conditions: S. cerevisiae MEP2-GFP strain, 3 h, at 10 µM, stronger effect = higher value
[4] = yeast AGP1-GFP fluorescence change, single-dose – cell-based, flow cytometry, S. cerevisiae, cherry picks, confirmation (AID 2273);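 further: median GFP channel fluorescence over the whole cell population gate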; conditions: S. cerevisiae AGP1-GFP strain, 3 h, at 10 µM
[5] = TOR pathway CIT2 reporter hit retest – S. cerevisiae, GFP fusion, cherry picks, mother/daughter gates, confirmation (AID 2274); conditions: S. cerevisiae CIT2-GFP strain, flow cytometry, 3 h, at 10 µM, stronger effect = higher value
[6] = measured here: daughter cell gate
[7] = measured here: mother cell gate
[8] = measured here: daughter cell gate response
[9] = measured here: mother cell gate response

Compound | GFP response vs DMSO [1] | GFP response vs DMSO [1, 6] | GFP response vs DMSO [1, 7] | GFP response relative to DMSO [2] | GFP response relative to DMSO [2, 8] | GFP response relative to DMSO [2, 9] | GFP response vs DMSO [3] | GFP response, % of DMSO [4] | GFP response, % of DMSO [5] | GFP response, % of DMSO [5, 6] | GFP response, % of DMSO [5, 7]
C=CCOc1ccccc1C(=O)/C=C1/C(=O)Nc2ccccc21 | 101% (inactive) | 102% | 95% | 142% (inactive) | 130% | 148% | 94.7% (inactive) | 100% (inactive) | 91.5% (inactive) | 95.6% | 88.2%
CCOc1ccc(N2C(=O)C(Cl)=C(Nc3ccccc3O)C2=O)cc1 | 97.4% (inactive) | 98% | 98.1% | 103% (inactive) | 99.3% | 105% | 104% (inactive) | 96.7% (inactive) | 97.8% (inactive) | 100% | 95.6%
O=c1cc(-c2c(F)c(F)c(F)c(F)c2F)oc2c(F)c(F)c(F)c(F)c12 | 105% (inactive) | 101% | 101% | 145% (inactive) | 120% | 145% | 131% (inactive) | 113% (inactive) | 132% (inactive) | 119% | 118%
COc1ccc(-c2cc3cc(C(=O)O)ccn3c2C(=O)c2ccccc2)cc1 | 97% (inactive) | 95.6% | 98.4% | 107% (inactive) | 106% | 108% | 105% (inactive) | 98.3% (inactive) | 98.3% (inactive) | 99.1% | 99.7%
CCOc1cc(/C=C2\N=C(C)OC2=O)cc(Br)c1OCCc1ccccc1 | 100% (inactive) | 99.8% | 101% | 102% (inactive) | 95% | 103% | 99.5% (inactive) | 97.3% (inactive) | 92.1% (inactive) | 92.7% | 88.6%
O=C(NCc1ccccn1)c1cc(-c2ccc(Cl)cc2)oc1C(F)(F)F | 99.5% (inactive) | 98.4% | 99.8% | 103% (inactive) | 106% | 102% | 100% (inactive) | 99.4% (inactive) | 102% (inactive) | 98.1% | 101%
CCN(CC)CCN(C(=O)c1ccc2c(c1)CCCC2)c1nc2cc(OC)c(OC)cc2s1 | 94.1% (inactive) | 96% | 94.1% | 98.8% (inactive) | 99.3% | 95.6% | 97.5% (inactive) | 101% (inactive) | 99.3% (inactive) | 102% | 98%
O=C(O)c1ccc(N/N=C/c2c(F)cccc2Cl)cc1 | 99.5% (inactive) | 100% | 98.1% | 124% (inactive) | 121% | 124% | 108% (inactive) | 94% (inactive) | 96.4% (inactive) | 92.7% | 94.5%
COc1ccc(-c2nc(NC(=O)c3cc(C(C)(C)C)nn3C)sc2C)cc1 | 98.7% (inactive) | 100% | 99% | 98.9% (inactive) | 101% | 99.5% | 103% (inactive) | 100% (inactive) | 104% (inactive) | 103% | 104%
COc1ccc(COC(=O)c2n[nH]c3ccccc23)cc1F | 98.4% (inactive) | 96.7% | 98.2% | 97.4% (inactive) | 98.7% | 99.3% | 102% (inactive) | 95% (inactive) | 106% (inactive) | 108% | 104%
O=S(=O)(/N=C(\Sc1ccc(Cl)cc1)c1ccccc1)c1ccccc1 | 93.1% (inactive) | 94.4% | 90.2% | 182% (active) | 145% | 178% | 99.3% (inactive) | 101% (inactive) | 90.3% (inactive) | 92.3% | 83.7%
O=C(COc1ccc(OCc2ccccc2)cc1)NN=C1CCCC1 | 98% (inactive) | 98.4% | 97.1% | 107% (inactive) | 104% | 109% | 103% (inactive) | 99.5% (inactive) | 100% (inactive) | 101% | 99.3%
Oc1c(Br)cc(Br)cc1C=Nc1ccc2[nH]ncc2c1 | 99.5% (inactive) | 89.2% | 97.2% | 185% (active) | 124% | 176% | 112% (inactive) | 102% (inactive) | 96.4% (inactive) | 102% | 87.5%
Cc1ccn2c(NC3CCCCC3)c(C)nc2c1 | 99.4% (inactive) | 100% | 99.6% | 95.7% (inactive) | 95.9% | 96.2% | 99% (inactive) | 99% (inactive) | 98.8% (inactive) | 101% | 96.8%
Cc1ccc(NC(=O)c2nc(S(=O)(=O)Cc3ccccc3C)ncc2Cl)cc1C | 91.6% (inactive) | 89.6% | 91.6% | 107% (inactive) | 107% | 107% | 103% (inactive) | 107% (inactive) | 94.4% (inactive) | 92.3% | 94.9%
CCOC(=O)C(=CNNc1cccc(Cl)c1)C(=O)OCC | 103% (inactive) | 102% | 102% | 131% (inactive) | 125% | 137% | 111% (inactive) | 103% (inactive) | 103% (inactive) | 101% | 104%
CCc1nnc(NC(=O)CSc2nnc(C3CCCCC3)n2-c2cccc(Cl)c2)s1 | 98.2% (inactive) | 98.5% | 98.6% | 100% (inactive) | 99.3% | 99.5% | 102% (inactive) | 101% (inactive) | 101% (inactive) | 102% | 100%
COc1cccc(C(=O)C(C#N)=C(SC)SC)c1 | 108% (inactive) | 102% | 106% | 123% (inactive) | 108% | 126% | 97.8% (inactive) | 95.7% (inactive) | 80.8% (inactive) | 80.1% | 79.4%
N#C/C(=C\c1c(N(Cc2ccccc2)Cc2ccccc2)nc2ccccn2c1=O)C(N)=O | 98.4% (inactive) | 99.2% | 98.2% | 99.8% (inactive) | 97.2% | 102% | 102% (inactive) | 104% (inactive) | 106% (inactive) | 101% | 109%
Clc1ccc(-n2nnnc2Sc2ncnc3sccc23)cc1 | 100% (inactive) | 98.4% | 98.8% | 131% (inactive) | 123% | 130% | 131% (inactive) | 115% (inactive) | 106% (inactive) | 105% | 105%
COc1ccc(Cc2nnc(NC(=O)c3ccccc3F)s2)cc1 | 97.6% (inactive) | 96.4% | 98.5% | 101% (inactive) | 105% | 101% | 100% (inactive) | 98.3% (inactive) | 100% (inactive) | 99.7% | 97.7%
CC(=O)N(\C=C/C=C/C=C1\Sc2ccccc2C1=O)c1ccccc1 | 110% (inactive) | 106% | 108% | 153% (active) | 145% | 152% | 238% (active) | 112% (inactive) | 131% (inactive) | 128% | 131%
